In PubChem BioAssay:
The source made the active and inactive calls.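 The calls were made as follows, unless noted: active = viability at or under a set limit in both replicates, limit being median viability minus 3 SD (cut at about 48% in these data, passing the limit was not always enough); inconclusive = at or under the limit in just one replicate; inactive = at or above the limit in both replicates.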

Experiments:
[1] = Her2 expression decrease, cell viability multiplex – SKBR3 breast tumor cells, AlphaScreen, ATP viability, primary screen (AID 461;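 active = Her2 level under about 52% in both replicate screens, with viability over 70% of control, limit read from the data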;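 as to Her2 level: lower value means less Her2 protein in the cells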;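 as to viability: percent of carrier control wells set as 100% viability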); settings: SKBR3 Her2 protein level, 18-24 h, measured here: SKBR3 viability, ATP luminescence, at 10 µM
[2] = molecular target: Receptor tyrosine-protein kinase erbB-2 (Homo sapiens) (UniProt P04626); assay: as above; settings: 18-24 h, at 10 µM, stronger effect = lower value
[3] = reduced viability of SK-BR-3 breast cancer cells – cell-based, 24 h, human, pilot screen (AID 572;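 active = viability at or below 10% of carrier control in both of two separate runs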;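 also: compound exposure lasted between 18 and 24 h rather than exactly 24 h; 100% = carrier-treated control wells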); settings: SK-BR-3 viability, CellTiter-Glo luminescence, at 10 µM, stronger effect = lower value
[4] = HUVEC growth inhibition – cell-based, human, primary screen (AID 575;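 active = viability at or below 30% in both replicate assays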;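 also: 100% = median of untreated cell wells with 0.1% DMSO on each plate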); settings: HUVEC proliferation, CellTiter-Glo luminescence, 72 h; at 10 µM; stronger effect = lower value
Procedure, shortened: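 Assay system: Primary human umbilical vein endothelial cells | Quantity: 1250 cells per well | Medium: Supplemented EBM, 2% fetal bovine serum | Detection: CellTiter-Glo luminescence measuring cellular ATP | Read-out: % viability vs DMSO wells | Plate: Collagen-coated 384-well format | Times: 72 h exposure, 37 °C, 5% CO2, 30 min RT equilibration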

[5] = H69AR cell proliferation blockers – human, duplicate replicates, primary screen (AID 580); settings: H69AR lung tumor cells viability, ATP luminescence, 72 h; at 10 µM; stronger effect = lower value;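 also: 100% = mean luminescence of untreated wells and 0% = no signal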
[6] = MRP1 drug-resistance reversers in H69AR cells – cell-based, doxorubicin co-treatment, pilot screen (AID 601;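 active = viability loss from added drug above about 55%, and viability with drug at most 40%, in both replicates, limit read from the data, passing the limit was not always enough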); settings: CellTiter-Glo, 72 h, at 10 µM; for differential viability (reversal): stronger effect = higher value
[7] = yeast transport mutant growth inhibition pilot in 384-well plates, post-Golgi transport modulator project (AID 636; in the data active = inhibition above about 31%); settings: absorbance 615 nm, about 18 h, stronger effect = higher value
[8] = growth suppression of yeast trafficking mutant, preliminary HTS, modulators of trafficking downstream of Golgi apparatus project, 1536-format plate, OD 615 nm (AID 637; in the data active = inhibition above about 30%); settings: yeast transport mutant growth, absorbance 615 nm, 18 h; stronger effect = higher value
[9] = H69AR cells + 2 uM doxorubicin, measured here: viability with 2 uM doxorubicin, stronger effect = lower value
[10] = H69AR cells, compound alone cytotoxicity

Chain of Receptor tyrosine-protein kinase erbB-2 (Homo sapiens) (P04626 whole entry, looked up): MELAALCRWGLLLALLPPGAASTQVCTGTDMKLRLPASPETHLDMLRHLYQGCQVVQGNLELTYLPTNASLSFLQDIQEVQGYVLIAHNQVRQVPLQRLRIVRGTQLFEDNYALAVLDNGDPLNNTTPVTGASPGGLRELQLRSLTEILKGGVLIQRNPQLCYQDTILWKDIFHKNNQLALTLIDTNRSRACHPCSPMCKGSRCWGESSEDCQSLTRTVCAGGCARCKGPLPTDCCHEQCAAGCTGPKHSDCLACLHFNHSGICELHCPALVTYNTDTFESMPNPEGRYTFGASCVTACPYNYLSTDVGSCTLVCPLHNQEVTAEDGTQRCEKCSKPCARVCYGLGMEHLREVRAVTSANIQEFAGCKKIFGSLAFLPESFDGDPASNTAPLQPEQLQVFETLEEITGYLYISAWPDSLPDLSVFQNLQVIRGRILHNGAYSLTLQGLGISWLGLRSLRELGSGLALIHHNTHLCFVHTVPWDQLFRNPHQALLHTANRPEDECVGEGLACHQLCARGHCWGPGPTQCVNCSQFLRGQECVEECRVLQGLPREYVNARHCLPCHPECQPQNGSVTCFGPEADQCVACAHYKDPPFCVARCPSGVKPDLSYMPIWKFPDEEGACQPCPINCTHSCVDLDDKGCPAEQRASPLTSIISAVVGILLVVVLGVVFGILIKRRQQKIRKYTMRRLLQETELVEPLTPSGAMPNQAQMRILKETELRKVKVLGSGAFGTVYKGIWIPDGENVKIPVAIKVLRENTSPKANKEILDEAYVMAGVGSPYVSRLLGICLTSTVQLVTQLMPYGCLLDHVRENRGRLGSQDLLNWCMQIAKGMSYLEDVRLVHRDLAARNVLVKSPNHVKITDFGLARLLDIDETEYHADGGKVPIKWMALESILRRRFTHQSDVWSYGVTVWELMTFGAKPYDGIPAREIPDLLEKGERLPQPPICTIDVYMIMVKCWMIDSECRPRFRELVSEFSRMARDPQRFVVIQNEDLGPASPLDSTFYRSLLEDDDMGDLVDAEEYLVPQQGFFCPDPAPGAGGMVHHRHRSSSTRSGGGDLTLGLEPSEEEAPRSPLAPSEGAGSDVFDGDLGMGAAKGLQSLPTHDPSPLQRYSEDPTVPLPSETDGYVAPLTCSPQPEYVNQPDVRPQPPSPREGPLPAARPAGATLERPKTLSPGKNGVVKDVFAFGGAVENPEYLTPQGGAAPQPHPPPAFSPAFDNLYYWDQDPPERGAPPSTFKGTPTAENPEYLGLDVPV

CC(=O)c1ccc2c3c(cccc13)C(=O)N(c1c(C)nn(C)c1C)C2=O
viability [1]: 99%
Her2 level [2]: 108% (inactive)
viability [3]: 99% (inactive)
viability [4]: 112% (inactive)
viability [5]: 104% (inactive)
differential viability (reversal) ([6]; H69AR cells + 2 uM doxorubicin): 0.09% (inactive)
viability [6, 9]: 104%
viability [6, 10]: 104%
inhibition [7]: 1.07% (inactive)
inhibition [8]: 1.31% (inactive)

O=C(Cn1c(NCCO)nc2ccccc21)c1ccccc1
viability [1]: 100%
Her2 level [2]: 100% (inactive)
viability [3]: 100% (inactive)
viability [4]: 99.6% (inactive)
viability [5]: 104% (inactive)
differential viability (reversal) ([6]; H69AR cells + 2 uM doxorubicin): 3.85% (inactive)
viability [6, 9]: 101%
viability [6, 10]: 104%
inhibition [7]: -2.16% (inactive)
inhibition [8]: 2.7% (inactive)

CC(C)CNC(=O)c1ccccc1NC(=O)CN(c1ccc2c(c1)OCCO2)S(C)(=O)=O
viability [1]: 92%
Her2 level [2]: 121% (inactive)
viability [3]: 92% (inactive)
viability [4]: 96.8% (inactive)
viability [5]: 92.3% (inactive)
differential viability (reversal) ([6]; H69AR cells + 2 uM doxorubicin): 1.55% (inactive)
viability [6, 9]: 90.8%
viability [6, 10]: 92.3%
inhibition [7]: -0.27% (inactive)
inhibition [8]: -8.23% (inactive)

CC(NC(=O)c1ccco1)c1ccc2c(c1)OCCO2 (stereo not given)
viability [1]: 116%
Her2 level [2]: 95.5% (inactive)
viability [3]: 116% (inactive)
viability [4]: 90.7% (inactive)
viability [5]: 96.3% (inactive)
differential viability (reversal) ([6]; H69AR cells + 2 uM doxorubicin): 9.19% (inactive)
viability [6, 9]: 87.1%
viability [6, 10]: 96.3%
inhibition [7]: -5.73% (inactive)
inhibition [8]: -1.43% (inactive)

CCOC(=O)N1CCN(Cc2ccccc2F)CC1
viability [1]: 102%
Her2 level [2]: 81% (inactive)
viability [3]: 102% (inactive)
viability [4]: 98.1% (inactive)
viability [5]: 85% (inactive)
differential viability (reversal) ([6]; H69AR cells + 2 uM doxorubicin): -2.15% (inactive)
viability [6, 9]: 87.2%
viability [6, 10]: 85%
inhibition [7]: -7.33% (inactive)
inhibition [8]: 2.3% (inactive)

O=C(CN1CCN(C2CCCCC2)CC1)Nc1ccccc1-c1ccccc1
viability [1]: 90.5%
Her2 level [2]: 61% (inactive)
viability [3]: 90.5% (inactive)
viability [4]: 91.4% (inactive)
viability [5]: 84.7% (inactive)
differential viability (reversal) ([6]; H69AR cells + 2 uM doxorubicin): 7.96% (inactive)
viability [6, 9]: 76.7%
viability [6, 10]: 84.7%
inhibition [7]: -3.24% (inactive)
inhibition [8]: 1.9% (inactive)

Cn1c(C(=O)NCCC2=CCCCC2)cc2c(=O)n3ccccc3nc21
viability [1]: 88%
Her2 level [2]: 98.5% (inactive)
viability [3]: 88% (inactive)
viability [4]: 95.5% (inactive)
viability [5]: 96.1% (inactive)
differential viability (reversal) ([6]; H69AR cells + 2 uM doxorubicin): 15.7% (inactive)
viability [6, 9]: 80.4%
viability [6, 10]: 96.1%
inhibition [7]: 0.26% (inactive)
inhibition [8]: -1.97% (inactive)
